Lmaj promast: Leishmania major promastigote growth inhibition; Leishmania major promastigotes, resazurin fluorescence viability; inhibition, % at 10 µM; 9% of 200,000 active; AID 1063; in the data active = inhibition above about 50%;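 note: promastigotes grown with compound for 44 hours at 28 °C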
KCC2 mod: modulates chloride dependent transport by human KCC2; Q9H2X9; KCC2 cells, thallium flux FluoZin-2 fluorescence; B-score of Tl+ flux slope (higher = more flux/activation; lower = inhibition) at 10 µM; 2.2% of 190,000 active; AID 1456;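 active = thallium flux slope and its plate-corrected score both differing from the plate sample mean at a set confidence after two filtering rounds, in either direction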;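 note: slope of fluorescence scaled to starting intensity during 10 to 20 s after thallium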
Target sequence (Q9H2X9 whole entry, looked up): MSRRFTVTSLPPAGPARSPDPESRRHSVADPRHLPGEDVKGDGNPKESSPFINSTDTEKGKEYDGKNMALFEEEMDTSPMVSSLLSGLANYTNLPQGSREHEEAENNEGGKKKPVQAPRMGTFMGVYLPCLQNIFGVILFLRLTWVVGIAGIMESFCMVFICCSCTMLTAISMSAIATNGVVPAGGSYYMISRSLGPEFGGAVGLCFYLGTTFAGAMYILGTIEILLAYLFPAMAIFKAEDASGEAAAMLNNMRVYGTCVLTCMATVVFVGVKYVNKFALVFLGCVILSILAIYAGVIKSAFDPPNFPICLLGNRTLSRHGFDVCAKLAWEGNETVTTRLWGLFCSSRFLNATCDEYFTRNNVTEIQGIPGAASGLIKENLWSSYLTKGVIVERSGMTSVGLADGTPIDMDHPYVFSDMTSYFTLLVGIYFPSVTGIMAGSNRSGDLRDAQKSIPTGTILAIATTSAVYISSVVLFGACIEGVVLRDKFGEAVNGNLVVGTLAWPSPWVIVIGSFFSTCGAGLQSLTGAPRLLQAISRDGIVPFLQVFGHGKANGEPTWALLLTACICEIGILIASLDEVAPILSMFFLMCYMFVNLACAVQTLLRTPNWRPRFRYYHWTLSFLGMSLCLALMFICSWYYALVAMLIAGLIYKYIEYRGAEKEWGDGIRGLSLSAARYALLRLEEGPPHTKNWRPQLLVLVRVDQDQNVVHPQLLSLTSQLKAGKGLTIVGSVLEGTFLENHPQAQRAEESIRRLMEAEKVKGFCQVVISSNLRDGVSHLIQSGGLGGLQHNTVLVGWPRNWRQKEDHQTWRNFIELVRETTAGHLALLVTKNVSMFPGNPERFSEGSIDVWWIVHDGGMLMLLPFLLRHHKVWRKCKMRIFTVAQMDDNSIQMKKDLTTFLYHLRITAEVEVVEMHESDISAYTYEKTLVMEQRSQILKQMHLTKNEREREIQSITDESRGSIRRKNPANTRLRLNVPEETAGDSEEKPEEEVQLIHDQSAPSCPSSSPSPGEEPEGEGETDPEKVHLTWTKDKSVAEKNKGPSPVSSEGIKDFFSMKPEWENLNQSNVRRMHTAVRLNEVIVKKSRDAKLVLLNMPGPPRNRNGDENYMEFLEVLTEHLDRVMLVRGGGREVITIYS
WT yeast gro inh: growth inhibition of WT yeast, mitochondrial fusion screen; mitochondrial fusion phenotypic screen, WT strain; inhibition, % at 10 µM; 2.1% of 190,000 active; AID 1362; in the data active = inhibition above about 58%; tested in S. cerevisiae
ROMK mod: human ROMK K+ channel modulation, primary screen. Tet-inducible ROMK, thallium flux fluorescence; actives lie on both sides. B-score at 10 µM. 2% of 130,000 active. AID 1918;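 active = signal ratio slope over the read window, or its plate-corrected B-score, at least 3 SD from the plate mean, either direction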;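 note: B-score of the F/F0 ratio slope over 7 to 12 s after thallium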
Diaphorase inh: inhibits diaphorase or chemically oxidizes, flagging diaphorase assay artifacts; diaphorase resazurin-to-resorufin fluorescence, NADH, 16 min; bacterial (C. kluyveri) enzyme, not human; inhibition, % at 20 µM; 0.69% of 190,000 active; AID 1217;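 active = primary screen inhibition at 20 µM above a set limit, cut at about 50% in these data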;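 note: plate controls were DMSO with full reaction for no effect and wells lacking NADH for full effect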
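System: Bacterial diaphorase enzyme (C. kluyveri) | Incubation: 16-min room-temperature incubation before reading | Benchmarks: No-NADH positive control and DMSO neutral control | Measured by: Resorufin fluorescence 544/590 nm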
Diaphorase act: diaphorase activation or chemical reduction counter-screen; Diaphorase/resazurin coupled assay, resorufin fluorescence, 16 min; active compounds read high; 1 = vehicle wells, 0 = NADH-free wells; activation factor at 20 µM; 0.005% of 190,000 active; AID 1229;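 active = diaphorase activity raised at least twofold by the compound at 20 µM; inactive = activation factor below 2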
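Material: purified diaphorase enzyme from Clostridium kluyveri / Medium: HEPES pH 7.4 buffer with MgCl2 and Tween 20 / Schedule: enzyme reaction of 16 min at room temperature / Measured by: resorufin fluorescence, excitation 544 nm, emission 590 nm / Evaluation: rise in resorufin formation, marking diaphorase activation or chemical reduction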
KCC2 sec1: KCC2 (human) modulation, secondary assay; shares compounds with KCC2 mod; HEK293-KCC2, thallium flux, FluoZin2 fluorescence; active compounds read high; normalised thallium flux (F/F0 slope) at 10 µM; 15% of 3,700 active;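 active = thallium flux slope above the same plate's solvent-only control mean plus 3 SD; inconclusive = the two replicate wells disagree; inactive = no significant difference from solvent-only control wells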
KCC2 bumet counter: thallium flux despite bumetanide block in KCC2 cells, secondary assay 3. shares compounds with KCC2 mod. normalized thallium flux at 10 µM. HEK293-KCC2 + bumetanide/ouabain, thallium flux FluoZin2; active compounds read high. 49% of 3,700 active;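 active = thallium entry rate above the same plate's blocked-transporter control wells by more than 3 SD; inconclusive = the two repeat wells disagree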;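 note: raw slope of fluorescence over initial fluorescence between 10 and 20 s after thallium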
KCC2 sec2: KCC2 (human) modulation, second secondary assay | shares compounds with KCC2 mod | HEK293-KCC2, thallium flux FluoZin2 fluorescence; actives lie on both sides; F/F0 rise rate, 10–20 s post-thallium | normalized thallium flux at 10 µM | 23% of 3,700 active | AID 1715;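 active = thallium flux slope more than 3 SD above or below the plate's solvent-only control mean, mostly below; inconclusive = the two repeat wells disagreed; inactive = no significant shift from solvent-only controls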;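 note: raw slope with 0.1% DMSO as baseline and bumetanide as block control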
HEK293 Tl flux: counter-screen for KCC2 modulators: effect in parental HEK293 cells. 46% of 3,700 active. thallium flux FluoZin2, ouabain; baseline-ratio fluorescence slope, 10–20 s after thallium. AID 1716. shares compounds with KCC2 mod. thallium flux rate (normalised fluorescence) at 10 µM;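 active = thallium flux rate significantly above the same plate's solvent-only control wells, beyond their mean plus 3 SD; inconclusive = the two replicate wells gave conflicting results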
KCC2 retest ouab: confirmation of human KCC2 modulators with ouabain; 48% of 3,700 active; shares compounds with KCC2 mod; HEK293-KCC2, thallium flux FluoZin2 fluorescence; bidirectional: low = inhibitor, high = activator; raw Tl+ flux slope (below DMSO = inhibition, above = activation) at 10 µM;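 active = thallium flux slope beyond 3 SD from same-plate DMSO control mean in most replicates, usually higher, sometimes lower; inconclusive = repeat tests gave conflicting results; inactive = no significant difference from controls in most replicates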;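 note: slope of initial-normalized fluorescence between seconds 10 and 20 after thallium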
HEK293 Tl flux2: counter-screen for KCC2 modulators: effect in parental HEK293 cells | shares compounds with KCC2 mod | thallium flux FluoZin-2 fluorescence slope | thallium flux slope at 10 µM | 33% of 3,700 active;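 active = thallium flux slope above the same plate's solvent-control mean plus 3 SD in both duplicate wells; inconclusive = duplicate wells that disagreed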;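 note: run without ouabain in cells lacking the KCC2 cotransporter; slope of fluorescence scaled to its starting value between 10 and 20 s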
An asterisk follows results filed as active; ? = inconclusive; . = no result given. Only some compounds are listed: those with a hit (about 12% of all), similar ones and a draw of the others.

SMILES | Lmaj promast | KCC2 mod | WT yeast gro inh | ROMK mod | Diaphorase inh | Diaphorase act | KCC2 sec1 | KCC2 bumet counter | KCC2 sec2 | HEK293 Tl flux | KCC2 retest ouab | HEK293 Tl flux2
Cc1noc(C)c1COc1ccc(C(=O)OCC(=O)NC23CC4CC(CC(C4)C2)C3)cc1 | -1 | . | 40 | -0.26 | 20 | 0.8 | . | . | . | . | . | .
CCOC(=O)c1cnc(-n2nc(C)cc2C)nc1NNc1ncc(-c2ccccc2)cn1 | . | 8.5* | . | . | . | . | 0.0067 | 0.024* | 0.032 | 0.017* | 0.027* | 0.021*
Fc1ccccc1Cc1noc(CN2CCN(c3ccc(Cl)cn3)CC2)n1 | 8 | 2.3 | 27 | -1.2 | 9 | 0.9 | . | . | . | . | . | .
CCCOc1ccc(C2C(C(=O)c3ccco3)=C(O)C(=O)N2CCCn2ccnc2)cc1 (centres undefined) | -3 | . | -11 | 0.017 | 9 | 0.9 | . | . | . | . | . | .
CCOC(=O)c1ccccc1NS(=O)(=O)c1ccccc1F | 11 | 0.011 | 12 | . | 22 | 0.8 | . | . | . | . | . | .
CCOC(=O)c1ccc(NC(=S)N2CCCC(C)C2)cc1 (centres undefined) | -2 | 0.79 | 12 | -0.11 | 6 | 0.9 | . | . | . | . | . | .
Cc1ccc(-n2c(C)cc(-c3csc(N)n3)c2C)cc1 | 67* | -3.2* | 18 | . | 28 | 0.7 | 0.0086 | 0.0063 | 0.035 | ? | 0.019 | 0.012
CC(C)(C)c1ccc(C(=O)/C=C2\NC(=O)CS2)cc1 | 2 | 31* | 2 | 0.11 | 2 | 1 | 0.0074 | 0.049* | 0.05* | 0.035* | 0.043* | 0.037*
CCOc1ccc(-c2nc(-c3cccs3)c(CC(=O)O)s2)cc1OC | 2 | -3.1* | -1 | 0.29 | 5 | 1 | 0.017 | 0.0058* | 0.029 | 0.0072 | 0.015 | 0.01
COc1ccc(C2CCCN2C(=S)Nc2ccc(C)cc2Cl)cc1OC (centres undefined) | -1 | -0.24 | 22 | -1 | 9 | 0.9 | . | . | . | . | . | .
O=C(NC(=S)NNC(=O)[C@H]1C[C@@H]1c1ccccc1)c1ccc(F)cc1 | . | 20* | . | . | . | . | 0.0057 | 0.02* | 0.037 | 0.02* | 0.03* | 0.021*
Cn1cnc(S(=O)(=O)Nc2cc(-c3ccc(Cl)cc3)nn2C)c1 | . | 0.93 | . | . | . | . | . | . | . | . | . | .
Oc1cc2ccccc2cc1-c1n[nH]c(=S)n1Cc1ccco1 | -10 | 8.9* | -4 | -0.71 | 46 | 0.5 | 0.0092 | 0.023* | 0.03 | 0.013* | ? | 0.0098
COc1cc(OC)cc(C2=NC3(CCC(C)CC3)NC2=S)c1 (centres undefined) | 6 | 18* | 28 | -2.7 | 8 | 0.9 | 0.012 | 0.019* | 0.035 | 0.025* | ? | 0.011
CCOC(=O)c1sc2ncnc(NCC(c3cccs3)N(C)C)c2c1C (centres undefined) | 17 | . | 14 | . | 10 | 0.9 | 0.041* | 0.17* | 0.046* | 0.093* | 0.086* | 0.035*
COC(=O)c1cnn(-c2ccc(F)cc2F)c1/C=N/NC(=S)NC(C)(C)C | . | 7.8* | . | -0.23 | . | . | 0.011 | 0.051* | 0.031 | 0.017* | 0.031 | ?
O=C(NNC(=S)Nc1ccc(Br)cc1)c1ccc(N2CCOCC2)c([N+](=O)[O-])c1 | -7 | -3.8* | -6 | 0.93 | 22 | 0.8 | 0.0093 | 0.0062 | 0.031 | ? | 0.016* | 0.011
OC(CNCc1ccccc1C(F)(F)F)C(F)(F)F (centres undefined) | 4 | -0.84 | 4 | 0.83 | -20 | 1.2 | . | . | . | . | . | .
Cc1nc(SCC(=O)N2CCN(C(=O)c3ccco3)CC2)c2c(C)c(C)sc2n1 | 9 | -0.14 | -9 | . | 9 | 0.9 | . | . | . | . | . | .
CC(=O)Nc1nc(CCN2C(=O)c3ccccc3C2=O)cs1 | -5 | 0.63 | -4 | 0.16 | -9 | 1.1 | . | . | . | . | . | .
O=[N+]([O-])c1ccc(NC2CCN(Cc3ccccc3)CC2)c([N+](=O)[O-])c1 | 22 | -5.2* | 13 | -1.5 | 7 | 0.9 | 0.006 | 0.0046 | 0.022* | 0.0073 | ? | 0.011
Cc1c(Cc2ccccc2)c(=O)oc2cc(OCc3ccc(C(=O)O)cc3)ccc12 | -7 | -4.2* | -4 | -0.07 | 24 | 0.8 | 0.0081 | 0.0056 | 0.035 | 0.0063* | ? | 0.011
CCC(c1nnc(SCC(=O)Nc2cccnc2Cl)n1-c1ccccc1)N(C)C (centres undefined) | -2 | 1.1 | -9 | 0.56 | 0 | 1 | . | . | . | . | . | .
O=C(COc1cccc2c1CCN(Cc1ccccc1F)C2=O)N1CCCCC1 | 11 | 0.93 | 20 | -0.56 | 16 | 0.8 | . | . | . | . | . | .
Cc1ccc(-n2cccc2/C=C2\C(=N)N3N=C(C(C)C)SC3=NC2=O)cc1 | -13 | 7.1* | 81* | 0.41 | 30 | 0.7 | 0.0068 | 0.037* | ? | 0.03* | 0.031* | 0.017*
SMILES | Lmaj promast | KCC2 mod | WT yeast gro inh | ROMK mod | Diaphorase inh | Diaphorase act | KCC2 sec1 | KCC2 bumet counter | KCC2 sec2 | HEK293 Tl flux | KCC2 retest ouab | HEK293 Tl flux2
Cc1ccc2nc(N3CCN(Cc4ccc(F)cc4)C3=O)c(C)cc2c1 | 2 | . | 17 | -2.1 | 20 | 0.8 | 0.016 | 0.0051 | 0.024* | 0.007 | 0.013 | 0.0099
O=C(NCCCn1ccnc1)/C(=C\c1cccnc1)NC(=O)c1ccccc1F | -3 | 0.28 | 2 | 0.0071 | 6 | 0.9 | . | . | . | . | . | .
OCCN1CCN(Cc2nc(-c3cccc(Cl)c3)no2)CC1 | 9 | -0.84 | 4 | 0.25 | 10 | 0.9 | . | . | . | . | . | .
COc1ccc(OCCC(=O)NC2CCCCC2)cc1 | 0 | 0.49 | 0 | . | -10 | 1.1 | . | . | . | . | . | .
CC(C)(C)c1ccc(NC(=O)C(=O)C2C(=O)Nc3ccccc32)cc1 (centres undefined) | 4 | 7.9* | -15 | 0.0085 | -1 | 1 | 0.0057 | 0.025* | ? | 0.018* | 0.028* | 0.02*
COc1ccc(N2CCN(c3ccc(N4C(=O)CC(C)C4=O)cc3[N+](=O)[O-])CC2)cc1 (centres undefined) | 3 | -0.28 | -3 | . | 9 | 0.9 | . | . | . | . | . | .
CCCN(CCC)C(=O)CC(c1ccccc1)c1ccc(C)cc1O (centres undefined) | 46 | -1.5 | 35 | -1.7 | 4 | 1 | . | . | . | . | . | .
O=C1CS/C(=N\c2ccccn2)N1C1CCCCC1 | 1 | . | -57 | 0.45 | 4 | 1 | . | . | . | . | . | .
Cc1cccc(S(=O)(=O)NNC(=O)c2sc(C)nc2C)c1 | 1 | 1.5 | -4 | 1.5 | 3 | 1 | . | . | . | . | . | .

Source: PubChem
